Measurements as given in ChEMBL document CHEMBL4024800, “α-Amino-β-carboxymuconate-ε-semialdehyde Decarboxylase (ACMSD) Inhibitors as Novel Modulators of De Novo Nicotinamide Adenine Dinucleotide (NAD+) Biosynthesis” (J Med Chem, 2018).
Converted amounts (≈) assume the structure as drawn. Blank lines part the entries; values can stand above or below the molecule they belong to. The source made the active and inactive calls. No cut-off for these calls is given here.

Legend:
[1] = molecular target: T1, 2-amino-3-carboxymuconate-6-semialdehyde decarboxylase (Homo sapiens, UniProt Q8TDX5); test: Inhibition of human ACMSD expressed in Pichia pastoris using ACMS as substrate by coupled spectrophotometric assay
How it was run: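 Recombinant enzyme purified from Pichia pastoris; ACMS substrate generated in a pre-assay mix from 10 μM 3-hydroxyanthranilic acid by Ralstonia metallidurans 3-hydroxyanthranilate 3,4-dioxygenase, formation monitored at 360 nm. Enzyme and compound then added together; activity from initial rate of absorbance decrease minus a no-enzyme control. Serial dilutions, 1.0% DMSO throughout. IC50 from concentration–response curves, mean ± SD of three independent experiments.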
Target sequence in this assay (Q8TDX5 whole entry): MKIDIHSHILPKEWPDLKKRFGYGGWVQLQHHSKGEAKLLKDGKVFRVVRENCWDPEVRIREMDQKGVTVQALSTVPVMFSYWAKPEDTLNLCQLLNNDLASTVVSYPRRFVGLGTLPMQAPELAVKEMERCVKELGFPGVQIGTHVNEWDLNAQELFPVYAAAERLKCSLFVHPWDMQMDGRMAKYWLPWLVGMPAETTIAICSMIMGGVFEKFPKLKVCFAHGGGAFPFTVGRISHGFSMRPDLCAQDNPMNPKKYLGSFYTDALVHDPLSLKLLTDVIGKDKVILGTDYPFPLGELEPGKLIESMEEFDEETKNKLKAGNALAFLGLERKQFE

[2] = molecular target: Kynurenine 3-monooxygenase (Rattus norvegicus, UniProt O88867); test: Inhibition of rat liver KMO using [3,5-3H]-kynurenine substrate
[3] = Volume of distribution at steady state in CD1 mouse at 0.5 mg/kg, iv measured up to 24 hrs post dose; type: ADME, organism-based; details: in vivo, read-out: Vdss
How it was run: (§1)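 Mice given 0.5 mg/kg IV in saline containing 5% (v/v) DMSO and 20% (v/v) PEG400; blood pharmacokinetic parameters reported as means.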

[4] = Half life in CD1 mouse at 0.5 mg/kg, iv measured up to 24 hrs post dose; type: ADME, organism-based; details: in vivo; how it was run: as §1
[5] = Drug uptake in mouse central nervous system at 5 mg/kg, po in presence of P-gp inhibitor Elacridar; type: ADME, organism-based; details: in vivo
[6] = Oral bioavailability in CD1 mouse at 5 mg/kg measured up to 8 hrs after dose; type: ADME, organism-based; details: in vivo
How it was run: (§2)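 Mice dosed orally at 5 mg/kg in 0.5% (w/v) HPMC in water with 5% (v/v) DMSO; blood, liver and kidney concentrations followed to 8 h. AUC0–8h given in h·ng/mL; parameters reported as means.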

[7] = AUClast in CD1 mouse at 0.5 mg/kg, iv measured up to 24 hrs post dose; type: ADME, organism-based; set-up: dose 0.5 mg/kg, time < 24 hr, route intravenous; details: in vivo; how it was run: as §1
[8] = Cmax in CD1 mouse at 5 mg/kg, po measured up to 8 hrs after dose; type: ADME, organism-based; set-up: dose 5 mg/kg, route oral; details: in vivo; how it was run: as §2
[9] = Apparent passive permeability from apical to basolateral side in MDCK2-MDR1 cells at 3 uM after 90 mins by LC-MS/MS analysis; type: ADME, cell-based, Canis lupus familiaris; details: dog, MDCK-MDR1
How it was run: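 MDCKII-MDR1 monolayers, HBSS transport medium pH 7.4; compound 3 μM for 90 min, run with and without a P-gp inhibitor, n = 3. Quantified by LC-MS/MS as analyte/internal-standard peak-area ratio; monolayer integrity checked with Lucifer yellow. Papp given in nm/sec, A>B.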

[10] = Solubility of compound in PBS buffer at pH 7.4 after 24 hrs by UV/vis-spectroscopic analysis; type: physicochemical
How it was run: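 Compound in PBS pH 7.4 with 1% DMSO mixed, incubated 24 h and vacuum-filtered; filtrate read by UV/vis and relative solubility calculated from summed readings against a standard. Reported in mg/mL.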

[11] = AUClast in mouse blood at 5 mg/kg, po measured up to 8 hrs post dose; type: ADME, organism-based; set-up: time < 8 hr, dose 5 mg/kg, route oral; how it was run: as §2
Cytochrome P450 2C19 = Cytochrome P450 2C19 (Homo sapiens, UniProt P33261); test: Inhibition of recombinant human CYP2C19 expressed in baculosomes expression system using fluorogenic-BOMCC as substrate by fluorescent homogeneous assay; type: ADME
How it was run: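 Recombinant CYP baculosomes with fluorogenic substrates, at concentrations below their Km; homogeneous fluorescence read-out, run in triplicate. IC50 classes: <1 μM potent, 1–10 μM moderate, >10 μM weak or none.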

HepG2 = test: Cytotoxicity against human HepG2 cells assessed as reduction in cell viability after 4 hrs by celltiter-glo assay; type: cell-based; details: hepg2, 4 h
How it was run: (§3)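 HepG2 or AML12 cells, 5 × 10^3 per well, exposed to compound for 4 h at 37 °C. Viability read as ATP by CellTiter-Glo luminescence; tamoxifen control.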

[12] = AUClast in mouse liver at 5 mg/kg, po measured up to 8 hrs post dose; type: ADME, organism-based; set-up: dose 5 mg/kg, time < 8 hr, route oral; how it was run: as §2
[13] = Clearance in CD1 mouse at 0.5 mg/kg, iv measured up to 24 hrs post dose; type: ADME, organism-based; details: in vivo; how it was run: as §1
[14] = Tmax in CD1 mouse at 5 mg/kg, po measured up to 8 hrs post dose; type: ADME, organism-based; details: in vivo; how it was run: as §2
[15] = molecular target: Voltage-gated inwardly rectifying potassium channel KCNH2 (Homo sapiens, UniProt Q12809); test: Displacement of red fluorescent channel ligand tracer from human ERG expressed in CHO cell membranes
How it was run: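 Fluorescence polarisation kit: membranes from CHO cells stably expressing hERG, with a red fluorescent high-affinity tracer; competitors detected by tracer displacement, seen as lowered polarisation. Final DMSO 1%; E-4031 reference.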

[16] = Cytotoxicity against mouse AML-12 cells assessed as reduction in cell viability after 4 hrs by celltiter-glo assay; type: cell-based; details: aml-12, 4 h; how it was run: as §3
[17] = AUClast in mouse kidney at 5 mg/kg, po measured up to 8 hrs post dose; type: ADME, organism-based; set-up: time < 8 hr, dose 5 mg/kg, route oral; how it was run: as §2
[18] = molecular target: T2, Nuclear receptor subfamily 1 group I member 2 (Homo sapiens, UniProt O75469); test: Activity at PXR (unknown origin)
T2 sequence (O75469 whole entry): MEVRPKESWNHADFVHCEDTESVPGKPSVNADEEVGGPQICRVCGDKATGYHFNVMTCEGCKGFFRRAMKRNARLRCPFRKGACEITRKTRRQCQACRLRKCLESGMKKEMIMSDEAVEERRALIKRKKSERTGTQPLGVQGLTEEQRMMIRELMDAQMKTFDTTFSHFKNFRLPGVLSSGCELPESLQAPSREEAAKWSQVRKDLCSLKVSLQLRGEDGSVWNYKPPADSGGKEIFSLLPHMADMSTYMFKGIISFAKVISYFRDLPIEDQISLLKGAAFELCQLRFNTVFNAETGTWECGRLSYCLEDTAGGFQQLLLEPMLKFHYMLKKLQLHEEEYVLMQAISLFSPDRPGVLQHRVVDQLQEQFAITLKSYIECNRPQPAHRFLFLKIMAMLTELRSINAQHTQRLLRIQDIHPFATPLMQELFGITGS
How it was run: (§4)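 Eight-point serial dilutions tested in an in-house AlphaScreen-based nuclear receptor panel; activity derived from nonlinear regression curves.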

[19] = Drug uptake in mouse central nervous system at 5 mg/kg, po; type: ADME, organism-based; details: in vivo
Homo sapiens [20] = species on record: Homo sapiens; test: Activity at PPAR (unknown origin); how it was run: as §4
Homo sapiens [21] = species on record: Homo sapiens; test: Activity at TR (unknown origin); how it was run: as §4
[22] = molecular target: T3, Bile acid receptor (Homo sapiens) (UniProt Q96RI1); test: Activity at FXR (unknown origin); how it was run: as §4
T3 sequence (whole entry): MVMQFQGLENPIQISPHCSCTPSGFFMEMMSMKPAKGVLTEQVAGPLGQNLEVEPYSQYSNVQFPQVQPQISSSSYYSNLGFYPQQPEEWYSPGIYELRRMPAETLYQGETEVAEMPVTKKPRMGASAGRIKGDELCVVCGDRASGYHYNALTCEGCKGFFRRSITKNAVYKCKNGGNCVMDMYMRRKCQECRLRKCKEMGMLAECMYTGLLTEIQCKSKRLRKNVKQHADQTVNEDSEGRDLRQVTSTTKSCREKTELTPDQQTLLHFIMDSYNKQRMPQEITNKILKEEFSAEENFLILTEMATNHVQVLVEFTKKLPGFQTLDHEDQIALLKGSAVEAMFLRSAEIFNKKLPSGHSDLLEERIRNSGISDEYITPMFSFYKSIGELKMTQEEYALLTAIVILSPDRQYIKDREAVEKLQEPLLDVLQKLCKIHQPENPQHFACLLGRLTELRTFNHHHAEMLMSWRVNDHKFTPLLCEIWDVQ

[23] = molecular target: T1, 2-amino-3-carboxymuconate-6-semialdehyde decarboxylase; test: Inhibition of ACMSD in human primary hepatocytes assessed as increase in intracellular NAD+ levels at 5 uM after 48 hrs by NAD/NADH-Glo assay; type: cell-based
Target sequence in this assay (Q8TDX5 whole entry, looked up): as the sequence (Q8TDX5 whole entry) above

[24] = molecular target: T4, Glucocorticoid receptor (Homo sapiens) (UniProt P04150); test: Activity at GR (unknown origin); how it was run: as §4
T4 sequence (whole entry): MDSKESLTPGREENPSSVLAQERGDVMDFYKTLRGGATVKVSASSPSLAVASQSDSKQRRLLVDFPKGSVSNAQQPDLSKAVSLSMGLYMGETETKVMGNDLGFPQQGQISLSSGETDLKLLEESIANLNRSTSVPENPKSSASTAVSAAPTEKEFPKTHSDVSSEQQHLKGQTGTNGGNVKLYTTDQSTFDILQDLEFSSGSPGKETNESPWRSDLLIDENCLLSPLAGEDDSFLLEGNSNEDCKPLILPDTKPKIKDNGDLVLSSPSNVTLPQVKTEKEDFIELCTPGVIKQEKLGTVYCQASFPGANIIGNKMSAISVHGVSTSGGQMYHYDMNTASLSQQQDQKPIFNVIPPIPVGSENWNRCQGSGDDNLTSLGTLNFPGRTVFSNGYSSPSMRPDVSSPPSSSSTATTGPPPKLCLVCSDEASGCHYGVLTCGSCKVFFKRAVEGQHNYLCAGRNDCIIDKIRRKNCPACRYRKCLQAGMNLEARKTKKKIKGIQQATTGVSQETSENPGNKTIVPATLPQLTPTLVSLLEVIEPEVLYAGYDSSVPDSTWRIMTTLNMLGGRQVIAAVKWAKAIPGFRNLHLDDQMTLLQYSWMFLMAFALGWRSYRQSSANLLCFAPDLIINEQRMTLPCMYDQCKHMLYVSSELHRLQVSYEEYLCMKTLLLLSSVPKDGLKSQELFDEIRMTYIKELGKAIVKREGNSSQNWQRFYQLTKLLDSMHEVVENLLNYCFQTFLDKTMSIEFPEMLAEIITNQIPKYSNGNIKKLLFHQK

[25] = molecular target: T5, Vitamin D3 receptor (Homo sapiens) (UniProt P11473); test: Activity at VDR (unknown origin); how it was run: as §4
T5 sequence (whole entry): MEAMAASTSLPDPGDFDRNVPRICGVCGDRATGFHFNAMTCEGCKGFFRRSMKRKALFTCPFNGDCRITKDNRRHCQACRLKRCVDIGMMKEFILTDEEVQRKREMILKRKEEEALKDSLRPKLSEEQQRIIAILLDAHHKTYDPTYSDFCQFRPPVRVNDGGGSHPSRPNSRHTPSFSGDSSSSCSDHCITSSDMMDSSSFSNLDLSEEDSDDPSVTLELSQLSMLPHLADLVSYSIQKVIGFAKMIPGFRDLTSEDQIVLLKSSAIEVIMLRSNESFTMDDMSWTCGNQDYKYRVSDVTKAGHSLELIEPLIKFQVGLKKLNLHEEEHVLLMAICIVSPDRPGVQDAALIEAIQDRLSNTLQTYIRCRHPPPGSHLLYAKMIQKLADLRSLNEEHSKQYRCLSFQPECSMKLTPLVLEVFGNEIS

Homo sapiens [26] = species on record: Homo sapiens; test: Activity at RXR (unknown origin); how it was run: as §4
Homo sapiens [27] = species on record: Homo sapiens; test: Activity at LXR (unknown origin); how it was run: as §4

Cytochrome P450 2C19, sequence (P33261 whole entry): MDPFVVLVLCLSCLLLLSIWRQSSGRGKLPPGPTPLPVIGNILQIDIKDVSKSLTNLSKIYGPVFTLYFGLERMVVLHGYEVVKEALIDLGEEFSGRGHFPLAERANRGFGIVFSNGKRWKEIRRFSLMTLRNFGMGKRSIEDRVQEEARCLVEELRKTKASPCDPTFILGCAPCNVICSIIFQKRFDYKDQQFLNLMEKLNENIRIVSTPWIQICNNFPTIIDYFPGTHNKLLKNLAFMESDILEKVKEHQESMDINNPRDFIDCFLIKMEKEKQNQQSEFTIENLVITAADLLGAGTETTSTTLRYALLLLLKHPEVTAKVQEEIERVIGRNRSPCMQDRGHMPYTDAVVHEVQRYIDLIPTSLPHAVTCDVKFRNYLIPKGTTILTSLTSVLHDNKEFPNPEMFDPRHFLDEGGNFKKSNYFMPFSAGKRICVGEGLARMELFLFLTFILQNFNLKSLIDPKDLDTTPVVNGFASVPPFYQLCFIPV
Voltage-gated inwardly rectifying potassium channel KCNH2, sequence (Q12809 whole entry): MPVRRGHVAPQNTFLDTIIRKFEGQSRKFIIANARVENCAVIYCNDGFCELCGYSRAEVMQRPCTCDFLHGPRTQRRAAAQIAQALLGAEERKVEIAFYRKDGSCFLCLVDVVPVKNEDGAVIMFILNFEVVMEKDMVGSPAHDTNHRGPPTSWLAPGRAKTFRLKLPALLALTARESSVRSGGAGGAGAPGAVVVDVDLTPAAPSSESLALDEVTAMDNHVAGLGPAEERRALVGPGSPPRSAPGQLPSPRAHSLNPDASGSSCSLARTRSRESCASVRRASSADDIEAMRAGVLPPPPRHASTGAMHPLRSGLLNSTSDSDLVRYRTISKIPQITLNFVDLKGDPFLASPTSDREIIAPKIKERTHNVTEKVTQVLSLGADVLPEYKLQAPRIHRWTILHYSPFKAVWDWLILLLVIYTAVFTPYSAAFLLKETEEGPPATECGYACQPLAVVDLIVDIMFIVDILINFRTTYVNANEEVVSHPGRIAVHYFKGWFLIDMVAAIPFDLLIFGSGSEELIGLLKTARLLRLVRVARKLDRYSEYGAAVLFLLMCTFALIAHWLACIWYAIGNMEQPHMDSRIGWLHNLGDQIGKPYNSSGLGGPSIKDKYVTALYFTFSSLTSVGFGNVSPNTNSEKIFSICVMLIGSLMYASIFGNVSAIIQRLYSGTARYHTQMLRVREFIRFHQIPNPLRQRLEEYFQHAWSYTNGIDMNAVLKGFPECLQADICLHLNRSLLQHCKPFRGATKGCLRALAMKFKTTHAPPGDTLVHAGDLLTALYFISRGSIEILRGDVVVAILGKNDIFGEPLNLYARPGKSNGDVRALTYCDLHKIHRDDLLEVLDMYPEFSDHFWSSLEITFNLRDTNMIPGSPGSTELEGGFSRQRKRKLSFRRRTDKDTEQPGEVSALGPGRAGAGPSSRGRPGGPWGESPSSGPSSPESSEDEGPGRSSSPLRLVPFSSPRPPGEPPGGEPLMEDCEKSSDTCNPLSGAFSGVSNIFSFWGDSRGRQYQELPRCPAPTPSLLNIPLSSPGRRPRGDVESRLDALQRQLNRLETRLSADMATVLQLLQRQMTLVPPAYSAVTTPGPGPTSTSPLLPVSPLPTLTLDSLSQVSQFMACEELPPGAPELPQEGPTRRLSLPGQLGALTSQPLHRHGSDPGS
Kynurenine 3-monooxygenase, sequence (O88867 whole entry): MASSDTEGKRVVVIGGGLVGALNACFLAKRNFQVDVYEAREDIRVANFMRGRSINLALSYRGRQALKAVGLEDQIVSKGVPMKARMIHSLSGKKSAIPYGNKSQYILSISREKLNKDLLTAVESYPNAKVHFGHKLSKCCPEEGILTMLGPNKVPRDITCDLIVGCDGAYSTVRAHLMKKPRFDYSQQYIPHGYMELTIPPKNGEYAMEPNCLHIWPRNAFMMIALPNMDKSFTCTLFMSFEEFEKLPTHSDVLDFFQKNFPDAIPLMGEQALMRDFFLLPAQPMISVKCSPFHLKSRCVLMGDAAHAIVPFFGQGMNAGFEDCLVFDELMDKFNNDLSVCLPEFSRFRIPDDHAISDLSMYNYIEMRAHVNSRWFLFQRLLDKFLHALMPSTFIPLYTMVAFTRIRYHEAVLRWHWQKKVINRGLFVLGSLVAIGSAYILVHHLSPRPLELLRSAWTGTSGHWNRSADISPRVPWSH

IC50 [1]: 151 nM
Compound: O=C(O)c1cccc(CSc2nc(-c3ccccc3)c(Cl)c(=O)[nH]2)c1

IC50 [1]: 89 nM
Compound: N#Cc1c(C2CCCCC2)nc(SCc2cccc(C(=O)O)c2)[nH]c1=O

IC50 [1]: 99 nM
Compound: O=C(O)c1cccc(CSc2nc(-c3ccccc3)c(Br)c(=O)[nH]2)c1

IC50 [1]: 1900 nM
Compound: Cc1nc(SCc2cccc(C(=O)O)c2)[nH]c(=O)c1C#N

IC50 [2]: 20 nM
Compound: O=C(O)C1CC1C(=O)c1ccc(Cl)c(Cl)c1 (stereo not given)

IC50 [1]: 45 nM
Compound: N#Cc1c(-c2ccccc2)nc(SCc2cccc(C(=O)O)c2)[nH]c1=O

IC50 [1]: 20 nM
Compound: N#Cc1c(-c2cccs2)nc(SCc2cccc(C(=O)O)c2)[nH]c1=O

Vd [3]: 0.306 L/kg
half-life [4]: 4.02 h
Drug uptake [5]: Not Active
bioavailability [6]: 2.3%
AUC(0-t) at 24 h [7]: 6900 ng·h/mL
Cmax [8]: 255 ng/mL
Papp A→B at 1.5 h, 3 µM [9]: 0.584 ×10⁻⁶ cm/s
solubility at 24 h [10]: 1000 µg/mL (≈ 2540 µM)
AUC(0-t) at 8 h [11]: 1620 ng·h/mL
IC50 (Cytochrome P450 2C19): 100 nM
AUC(0-t) at 8 h [12]: 4290 ng·h/mL
clearance [13]: 1.2 mL/min/kg
Tmax [14]: 2 h
IC50 [1]: 3 nM
AUC(0-t) at 8 h [17]: 2830 ng·h/mL
Activity [18]: Not Active
Drug uptake [19]: Not Active
Compound: N#Cc1c(-c2cccs2)nc(SCc2cccc(-c3nn[nH]n3)c2)[nH]c1=O
Activity (HepG2): Non-Toxic
inhibition (INH) [15]: Not Active
Activity [16]: Non-Toxic

IC50 [1]: 3350 nM
Compound: N#Cc1c(-c2cccs2)nc(SCc2cccc(-c3noc(C(F)(F)F)n3)c2)[nH]c1=O

Activity (Homo sapiens [20]): inactive
Activity (Homo sapiens [21]): inactive
Activity [22]: inactive
inhibition [23]: Active
Activity [24]: inactive
Activity [25]: inactive
Activity (Homo sapiens [26]): inactive
Activity (Homo sapiens [27]): inactive
Compound: N#Cc1c(-c2cccs2)nc(SCc2cccc(-c3nnn[nH]3)c2)[nH]c1=O

IC50 [1]: 1050 nM
Compound: O=C(O)c1cccc(CSc2nc(-c3ccccc3)cc(=O)[nH]2)c1

IC50 [1]: 1750 nM
Compound: N#Cc1c(-c2cccs2)nc(SCc2cccc(C(=O)NO)c2)[nH]c1=O

IC50 [1]: 4450 nM
Compound: N#Cc1c(-c2ccccc2)nc(SCc2ccccc2)[nH]c1=O

IC50 [1]: 316 nM
Compound: N#Cc1c(Cl)nc(SCc2cccc(C(=O)O)c2)nc1-c1ccccc1
